The text below walks through data of ChEMBL document CHEMBL1130160 (J Med Chem, 1997).

In assay [1] the test system is Rattus norvegicus. Description: Dose required to reduce serum cholesterol by 50% relative to OVX controls was determined (in vivo). It is filed as functional. In outline:
(§1)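 OVX Sprague–Dawley rats (75 days old), 5–6 per group, dosed once daily by oral gavage for 4 consecutive days, starting 14 days after ovariectomy. Vehicle was 20% β-hydroxycyclodextrin at 1 mL/kg, or 1.5% carboxymethylcellulose in some cases. Rats were fasted after the last dose and bled by cardiac puncture next morning.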

The subject of assay [2] is Rattus norvegicus. In words: Percent decrease in serum cholesterol relative to OVX control at 0.1 mg/kg in rat was determined (in vivo). The assay is classed as functional. In outline:
as §1

The subject of assay [3] is Rattus norvegicus. Description: Percent decrease in serum cholesterol relative to OVX control at 1 mg/kg in rat. It is filed as functional. In outline: as §1
For assay [4], the system named is Rattus norvegicus. Description: Percent decrease in serum cholesterol relative to OVX control at 10 mg/kg in rat was determined (in vivo). The assay is classed as functional. In outline: as §1
Assay [5] has as its system Rattus norvegicus. In words: Minimum effective dose at which significant increase in uterine eosinophil peroxidase (EPO) activity in rat was determined (in vivo). It is filed as functional. Conditions: read-out: MED.
Assay [6] has as its system Rattus norvegicus. In words: Minimum effective dose at which significant increase in uterine weight/body weight in rat was determined (in vivo). The assay is classed as functional. The settings on record: read-out: MED. The method in brief:
(§2)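 In 75-day OVX Sprague–Dawley rats dosed orally for 4 days, beginning 2 weeks post-ovariectomy with 5–6 rats per group, whole uteri were weighed the morning after fasting. MED is the lowest dose giving a significant (p≤0.05) rise in uterine weight/body weight, expressed as % increase over OVX controls ±SE.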

In assay [7] the test system is Rattus norvegicus. Description: Minimum effective dose at which significant increase in uterine weight/body weight in rat was determined (in vivo); expressed as % increase relative to ovariectomized (OVX) controls. It is filed as functional. The method in brief: as §2
For assay [8], the system named is Rattus norvegicus. In words: Percent protection of bone mineral density in the distal femur of 75-days old OVX rat at a dose of 0.01 mg/kg/day. It is filed as functional. In outline:
(§3)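 OVX Sprague–Dawley rats (6-month old, or 75-day old in one case) were dosed orally each day for 35 days, starting 4 days after ovariectomy. Digitized X-rays of the right distal femoral metaphysis gave BMD. % protection = (test − OVX)/(sham − OVX) × 100, reported ±SE.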

Assay [9] relates to Rattus norvegicus. In words: Percent protection of bone mineral density in the distal femur of 75-days old OVX rat at a dose of 0.1 mg/kg/day. The assay is classed as functional. In outline:
as §3

Assay [10] concerns Rattus norvegicus. Description: Percent protection of bone mineral density in the distal femur of 75-days old OVX rat at a dose of 10 mg/kg/day. The assay is classed as functional. The method in brief:
as §3

Assay [11] deals with Rattus norvegicus. Description: Percent protection of bone mineral density in the distal femur of OVX rat at a dose of 1 mg/kg/day. The assay is classed as functional. The method in brief:
as §3

For the next assay, the target named is Estrogen receptor (Homo sapiens, UniProt Q92731+P03372). Conditions: mcf7.

With `Cl.O=C(c1ccc(OCCN2CCCCC2)cc1)c1c(-c2ccc(O)cc2)sc2ccccc12`, the ED50 – broadly, the midpoint of the dose-response relation – in the assay with Rattus norvegicus [1] is below 0.1 mg/kg. Further, the Decrease was found to be 70.7% in the assay on Rattus norvegicus [2], 69.9% in the assay on Rattus norvegicus [3] and 67.4% in the assay on Rattus norvegicus [4]. Also, the minimal effective dose is above 10 mg/kg in the assay with Rattus norvegicus [5] and 0.1 mg/kg in the assay on Rattus norvegicus [6]. The compound also gave an Increase in the assay with Rattus norvegicus [7] of 39.2%. Also, the Protection in the assay with Rattus norvegicus [8] is given as -1.3%; in the assay on Rattus norvegicus [9], -4%; in the assay on Rattus norvegicus [10], 26.7%; in the assay on Rattus norvegicus [11], 41.8%. The IC50 (as a rule, the concentration that gives 50% inhibition) on Estrogen receptor worked out at 35 nM.
